# Screens as filed in PubChem BioAssay.
# MPTP block: mitochondrial permeability transition pore inhibitors, primary screen, biochemical, isolated mouse mitochondria, absorbance; Ca2+ swelling absorbance, 30 min; inhibition, % at 10 µM; actives 1.4% (n = 360,000); AID 602449, 2012;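 active = inhibition of 50% or more, scaled per plate between neutral and stimulator controls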
# ADAM17 inh: ADAM17 inhibitors, primary screen, biochemical, QFRET | AID 720648, 2013 | recombinant ADAM17, EDANS/DABCYL FRET peptide cleavage | actives 0.83% (n = 370,000) | inhibition, % at 6.95 µM | Disintegrin and metalloproteinase domain-containing protein 17 (Homo sapiens), P78536;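 active = inhibition above the mean of compounds lying between control limits plus 3 SD, set per campaign, cut at about 8.5% in these data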
# Target sequence (P78536 215-824 limits assumed): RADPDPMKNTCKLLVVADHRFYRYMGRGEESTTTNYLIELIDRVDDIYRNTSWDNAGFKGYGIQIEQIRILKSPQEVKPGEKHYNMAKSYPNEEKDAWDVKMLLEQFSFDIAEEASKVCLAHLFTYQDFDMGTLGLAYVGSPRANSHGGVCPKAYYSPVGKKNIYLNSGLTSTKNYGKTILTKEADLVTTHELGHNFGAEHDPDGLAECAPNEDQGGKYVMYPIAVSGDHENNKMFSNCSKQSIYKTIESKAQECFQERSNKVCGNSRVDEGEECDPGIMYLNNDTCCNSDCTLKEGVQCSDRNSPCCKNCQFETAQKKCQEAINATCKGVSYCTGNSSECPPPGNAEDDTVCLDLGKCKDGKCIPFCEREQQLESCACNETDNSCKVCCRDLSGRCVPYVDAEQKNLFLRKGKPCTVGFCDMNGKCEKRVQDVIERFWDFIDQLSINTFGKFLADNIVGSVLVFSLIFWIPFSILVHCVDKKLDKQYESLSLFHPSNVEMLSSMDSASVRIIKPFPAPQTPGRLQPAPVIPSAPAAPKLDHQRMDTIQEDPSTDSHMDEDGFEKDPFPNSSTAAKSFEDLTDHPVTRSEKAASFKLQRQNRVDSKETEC
# SKN-1 block: suppressors of acrylamide-induced Pgst-4::GFP reporter in worms, primary screen, SKN-1 inhibitor project, whole organism, uHTS, GFP/RFP fluorescence ratio, strain VP596; C. elegans VP596 Pgst-4::GFP/RFP ratio, 24 h; actives 0.49% (n = 360,000); inhibition, % at 21.8 µM;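 active = interference check ratio from 0.5 to 1.5 plus GFP to RFP signal ratio inhibition reaching or exceeding a fixed threshold, cut at about 30% in these data, passing the limit was not always enough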
# NR3A LBD binder: binders of NR3A ligand-binding domain, primary screen, biophysical, differential scanning fluorimetry, uHTS | Glutamate receptor ionotropic, NMDA 3A (GRIN3A) ligand-binding domain | NR3A LBD differential scanning fluorimetry, Tm shift; 0% = protein alone, 100% = glycine-bound protein | Tm shift relative to glycine control, % at 25 µM | actives 2.5% (n = 340,000) | AID 1259313, 2017;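 active = melting temperature shift of at least 10% of the positive control shift, at one fixed dose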
# ADAM10 inh: human ADAM10 inhibitors, primary screen, biochemical, QFRET, HTS; actives 0.62% (n = 370,000); inhibition, % at 7 µM; Disintegrin and metalloproteinase domain-containing protein 10 (Homo sapiens), O14672; recombinant ADAM10, EDANS/DABCYL FRET peptide cleavage, 3 h; AID 720582, 2013;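 active = inhibition above a per-campaign cutoff equal to the mean of compounds falling between control-based bounds plus 3 SD, cut at about 20% in these data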
# MT1-MMP act inh: blockers of MT1-MMP proenzyme processing, primary screen, HT1080 RFP-PRO-GFP cells, GFP/RFP fluorescence; Matrix metalloproteinase-14 (Homo sapiens), P50281; GFP/RFP ratio fluorescence, overnight; percent of plate control window, DMSO zero; GFP/RFP ratio change, % at 20 µM; actives 0.061% (n = 360,000); AID 651647, 2012;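 active = GFP/RFP ratio change of at least 30% with cell ATP level not reduced by more than half and red fluorescence within 50% of control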
#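 Read-out: GFP/RFP fluorescence ratio; Test system: RFP-PRO-GFP reporter HT1080 cells; Compound dosing: single-point 20 µM compound, 1% DMSO; Times: overnight compound exposure at 37 °C.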
# Hits are given with their value; – = inactive; · = no result given. Most compounds without a hit are left out; they make up all but 4.7% or so of the library.
SMILES,MPTP block,ADAM17 inh,SKN-1 block,NR3A LBD binder,ADAM10 inh,MT1-MMP act inh
CC1Nc2ncnc(N3CCOCC3)c2N(Cc2ccccc2)C1=O (centres undefined),–,–,–,–,–,–
O=S(=O)(c1ccc(SCCOc2ccccc2)nc1)N1CCCC1,–,–,–,–,–,–
O=C(Nc1ccc(F)cc1)Nc1ccc(Oc2ncnc3cc(Cl)ccc23)nc1,–,–,–,–,–,–
Cc1ccc(/C=N/NS(=O)(=O)c2ccccc2)o1,–,–,–,21,–,–
COc1ccc(NC(=O)c2cccc(N3C(=O)C4C5C=CC(C6CC56)C4C3=O)c2)cc1 (centres undefined),–,–,–,23,–,–
COc1ccc(C2CC(c3ccccc3)=NN2C(=S)Nc2ccccc2)cc1 (centres undefined),–,–,–,–,–,–
CC12COC3(C(=O)Nc4ccc([N+](=O)[O-])cc4)CC1CCC32C (centres undefined),–,–,–,17,–,–
COC(=O)[C@H](Cc1ccccc1)N[C@H](c1ccc(OC)cc1)[C@@H](O)Cc1ccccc1,·,–,·,·,–,·
O=C(N/N=C/c1c[nH]c2ccccc12)c1cc(-c2ccc(-c3ccccc3)cc2)n[nH]1,–,–,–,20.1,–,–
Cc1ccc(C(C)(C)C)cc1S(=O)(=O)NC(=O)c1ccccc1,–,–,–,–,–,–
CN(C)c1nc(OCCOC(=O)c2ccccc2)nc(N(C)C)n1,–,–,–,–,–,–
CNc1nc(NCc2ccc(C)cc2C)c2sccc2n1,–,–,–,·,–,–
COc1cc(NC(=O)CSc2nc3ccccc3c(=O)n2C)ccc1NC(=O)c1ccco1,–,–,–,13,–,–
O=C(NNC(=S)Nc1cccc(C(F)(F)F)c1)c1ccccc1Cl,–,–,–,–,–,–
O=C(NCc1cccnc1)c1cc(C2CCCN(S(=O)(=O)c3cccc4cccnc34)C2)on1 (centres undefined),–,–,–,·,–,–
COc1ccc2nc3sc(C(=O)NCCCN4CCc5ccccc5C4)cc3cc2c1,–,–,–,23,–,–
Cc1ccc(N=Nc2c(O)ccc3n[nH]nc23)cc1,–,–,–,13,–,–
COc1ccc(S(=O)(=O)NNC(=O)C(=O)NNc2ccccn2)cc1,–,–,–,–,–,–
CCCCN(C=O)c1c(CC)nc2ccc(C(=O)N3CCN(C)CC3)cn12,–,–,–,·,–,–
CCOc1ccc(Br)cc1S(=O)(=O)Nc1cccc(S(=O)(=O)N(C)c2ccccc2)c1,–,–,–,12,–,–
Cc1cccc(OC(=O)CN2C(=O)C3C4CCC(C4)C3C2=O)c1C (centres undefined),–,–,–,–,–,–
COc1ccc(Nc2nnc(SC(C(=O)Nc3ccc(OC)c(Cl)c3)c3ccccc3)s2)cc1 (centres undefined),–,–,–,25,–,–
CC(=O)Nc1ccc2c(c1)C(=O)c1ccccc1C2=O,–,–,–,–,–,–
O=C(CSc1nc(-c2ccccc2)nc2c1Cc1ccccc1O2)Nc1ccc(C(=O)O)cc1,–,–,–,32,–,–
O=[N+]([O-])c1ccccc1NC1CCN(Cc2ccccc2)CC1,–,–,–,–,–,–
SMILES,MPTP block,ADAM17 inh,SKN-1 block,NR3A LBD binder,ADAM10 inh,MT1-MMP act inh
COc1cc2c(-c3ccc(O)cc3)nc3c(c(C)nn3-c3ccccc3)c2cc1OC,–,–,–,28.0,–,–
CCc1cccc2c(C(=O)COC(=O)c3ccc(O)cc3)c[nH]c12,–,–,–,14.9,–,–
O=C(N/N=C/C=C\c1ccccc1[N+](=O)[O-])c1cc(-c2ccc3ccccc3c2)n[nH]1,–,–,–,18.1,–,–
O=C(COc1ccccc1Br)c1ccc(O)cc1O,–,–,–,21,–,–
CCc1sc(C(C2C(=O)CC(C)(C)CC2=O)C2C(=O)CC(C)(C)CC2=O)cc1[N+](=O)[O-],–,–,–,–,–,–
CC1CC(=O)c2c(cc3c(-c4c(O)cc(O)c5c(O)c6c(cc45)OC(C)CC6=O)c(O)cc(O)c3c2O)O1 (centres undefined),–,·,–,24,·,–
COc1ccc(C2NC(=O)CS2)cc1OC (centres undefined),–,–,–,–,–,–
COC(=O)NC(=S)Nc1ccc(Oc2ccc(Cl)cc2Cl)c(Cl)c1,–,–,–,16,–,–
Cc1ccc(OCC(=O)N2CCCCC2)c(Br)c1,–,–,–,17.1,–,–
COc1ccc(OC)c(NS(=O)(=O)c2ccc(NC(=O)c3ccc(NS(C)(=O)=O)cc3)cc2)c1,–,–,–,20.7,–,–
O=C(O)c1ccccc1N/N=C/c1c(Sc2nnnn2-c2ccccc2)nc2ccccn2c1=O,–,–,–,11.9,–,–
Cc1ccc([N+](=O)[O-])cc1NC(=O)c1c(-c2ccccc2)noc1C,–,–,–,13,–,–
O=C(Nc1ccc(C(=O)NN2C(=O)c3ccccc3C2=O)cc1)c1ccccc1,–,–,–,24,–,–
Cc1cc(N/N=C\c2ccccc2)nc(-c2ccccc2O)n1,–,–,–,31,–,–
CCN(CC)C(=O)Oc1cc(=O)n(C)c2ccccc12,–,–,–,25,–,–
CCNS(=O)(=O)c1ccc(NC(=O)Nc2ccc3c(c2)OCO3)cc1,–,–,–,25,–,–
CCN1C[C@@H]2[C@@H]3C(=O)N(Cc4ccccc4)C(=O)[C@@H]3[C@](C)(C1=O)N2C(=O)c1ccc(C)cc1,–,–,–,–,–,–
COc1ccccc1C(=O)Nc1ccc(S(=O)(=O)N2CCc3ccccc32)cc1,–,–,–,–,–,–
CCOC(=O)c1cc(NC(=O)c2cccs2)ccc1N1CCOCC1,–,–,–,–,–,–
CC(C)NS(=O)(=O)c1ccc(OCC(=O)NCc2ccccc2)cc1,–,–,–,11,–,–
COc1ccc(Cl)cc1NC(=S)Nc1ccc(Cl)cn1,–,–,–,16.1,–,–
Cn1c(N)c(N=O)c(=O)n(C)c1=S,–,–,–,–,–,–
Fc1ccccc1-c1nc(-c2ccc(Br)o2)no1,–,–,72,–,–,–
